Broadly, the inhibition is the share of the control response that was lost under treatment. In general, cell viability refers to a per cent measure of how many cells are alive, often set against a control. Lower therefore signals a greater loss of cells.

In article PMC9301951 (ACS Omega, 2022) one finds inhibition and cell viability data, which are given here for 3 compounds.

For data set [1], the target named is equine serum-derived BuChE (eqBuChE) (Equus caballus, UniProt P81908). As to the kind of experiment: Cholinesterase inhibition assay, BuChE. It counts as biochemical, horse. Conditions: read-out: BuChE inhibitory activity inhibition (%).
equine serum-derived BuChE (eqBuChE), sequence (P81908 whole entry): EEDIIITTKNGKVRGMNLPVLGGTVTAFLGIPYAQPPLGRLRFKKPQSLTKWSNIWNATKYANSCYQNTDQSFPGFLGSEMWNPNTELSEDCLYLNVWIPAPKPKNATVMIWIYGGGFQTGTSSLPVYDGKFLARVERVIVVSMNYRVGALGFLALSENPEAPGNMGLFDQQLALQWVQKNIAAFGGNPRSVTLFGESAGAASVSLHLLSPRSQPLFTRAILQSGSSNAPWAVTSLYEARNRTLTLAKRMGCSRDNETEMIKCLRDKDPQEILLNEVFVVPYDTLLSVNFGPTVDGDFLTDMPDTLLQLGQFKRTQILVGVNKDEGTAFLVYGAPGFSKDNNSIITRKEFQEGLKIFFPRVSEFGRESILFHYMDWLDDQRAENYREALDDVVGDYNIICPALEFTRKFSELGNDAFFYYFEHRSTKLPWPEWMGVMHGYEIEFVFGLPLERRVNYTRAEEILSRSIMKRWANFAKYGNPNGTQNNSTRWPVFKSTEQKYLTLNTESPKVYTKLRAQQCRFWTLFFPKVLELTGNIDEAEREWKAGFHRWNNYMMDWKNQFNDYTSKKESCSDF
The subject of data set [2] is SK-N-SH cells. As to the kind of experiment: Neuroprotective effect on H2O2-induced decrease in cell viability. It counts as cell-based. To be noted: Figure 5; H2O2-treated neurons, concentrations of 0.075–0.6 μM. A digest of the protocol: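 Cells challenged with H2O2 and treated with test compound at 0.15 μM. Viability given as % of control, with control set at 100%. Recovery (%) is viability of compound-treated cells minus viability of H2O2-only cells. Data are mean ± SD, n = 3.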

For data set [3], the target named is electric eel-derived AChE (eeAChE) (Electrophorus electricus, UniProt O42275). As to the kind of experiment: Cholinesterase inhibition assay, AChE. Conditions: read-out: AChE inhibitory activity inhibition (%). The format is biochemical.
electric eel-derived AChE (eeAChE), sequence (O42275 24-633): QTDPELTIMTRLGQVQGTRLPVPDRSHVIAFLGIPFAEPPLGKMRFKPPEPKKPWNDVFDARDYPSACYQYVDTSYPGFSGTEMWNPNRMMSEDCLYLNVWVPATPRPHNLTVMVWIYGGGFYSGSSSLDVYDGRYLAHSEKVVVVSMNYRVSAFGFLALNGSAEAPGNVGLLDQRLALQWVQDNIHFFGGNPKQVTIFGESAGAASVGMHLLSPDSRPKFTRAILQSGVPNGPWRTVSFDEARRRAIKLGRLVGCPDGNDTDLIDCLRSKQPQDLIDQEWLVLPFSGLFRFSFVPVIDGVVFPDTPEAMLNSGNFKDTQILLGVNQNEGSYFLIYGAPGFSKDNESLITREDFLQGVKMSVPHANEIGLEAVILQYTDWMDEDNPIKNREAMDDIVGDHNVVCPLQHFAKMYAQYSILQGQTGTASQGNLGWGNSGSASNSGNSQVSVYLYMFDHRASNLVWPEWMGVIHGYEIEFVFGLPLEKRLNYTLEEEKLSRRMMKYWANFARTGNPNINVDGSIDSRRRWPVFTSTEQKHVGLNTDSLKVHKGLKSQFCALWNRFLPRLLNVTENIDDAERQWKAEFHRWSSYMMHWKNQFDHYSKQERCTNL

As for `COc1ccc2c3c1O[C@H]1C[C@@H](O)C=C[C@@]31CCN(C)C2` [galantamine], the inhibition at 10000 µM in data set [1] turned out to be 96.21 ± 0.18%.
As to `COC(=O)C1=CO[C@@H](O)[C@@H]2C(CO)=CC[C@H]12` [genipin 1, genipin], the cell viability in data set [2] is listed as > 78%. Further, the inhibition at 10000 µM in data set [1] was found to be 2.42 ± 0.18%; in data set [3] it was 4.94 ± 0.05%.
As to `COC(=O)C1=CO[C@@H](O[C@@H]2O[C@H](CO)[C@@H](O)[C@H](O)[C@H]2O)[C@@H]2C(CO)=CC[C@H]12` [geniposide], the inhibition at 10000 µM is 2.09 ± 0.18% in data set [1] and 0.73 ± 0.11% in data set [3].
